OX1R antag-1: OX1R (human) antagonism; OX1R-expressing cells, FRET antagonist read-out; 1.8% of 330,000 active; inhibition, % at 6.6 µM; in the data active = inhibition mostly above about 38%, no sharp cut-off; inactive = mostly below about 40%;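 note: 0% = agonist challenge alone and 100% = reference antagonist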
Target sequence (O43613 whole entry, looked up): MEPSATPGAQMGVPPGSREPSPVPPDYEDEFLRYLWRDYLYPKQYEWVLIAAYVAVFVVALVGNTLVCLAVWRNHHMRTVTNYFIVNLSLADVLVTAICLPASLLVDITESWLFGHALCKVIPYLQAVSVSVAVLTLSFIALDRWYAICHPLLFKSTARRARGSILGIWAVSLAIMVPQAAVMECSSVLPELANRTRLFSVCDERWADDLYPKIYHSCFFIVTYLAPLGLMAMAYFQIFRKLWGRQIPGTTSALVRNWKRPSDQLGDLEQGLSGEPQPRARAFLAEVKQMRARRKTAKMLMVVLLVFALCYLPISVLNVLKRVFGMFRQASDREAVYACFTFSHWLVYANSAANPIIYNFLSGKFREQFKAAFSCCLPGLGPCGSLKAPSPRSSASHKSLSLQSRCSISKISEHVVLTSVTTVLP
CHO-K1 Ca antag: M1 antagonist counterscreen hit in parental CHO-K1 cells | ATP-induced calcium, Fluo-8 fluorescence | 0.6% of 360,000 active | inhibition, % at 3 µM;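 active = inhibition above a per-plate cutoff, the plate's mean sample inhibition plus 3 SD, cut at about 24% in these data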;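 note: 0% = DMSO plus EC80 ATP and 100% = DMSO alone without ATP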
CHO parental Ca: counter-screen for OX1R antagonists: effect in parental CHO cells | parental CHO-K1, ATP-induced calcium, Fluo-8 fluorescence | inhibition, % at 5.6 µM | 0.63% of 330,000 active;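 active = inhibition above that plate's mean sample inhibition plus 3 SD, cut at about 26% in these data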;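 note: 0% = ATP-challenged DMSO wells and 100% = DMSO wells without ATP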
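Test system: untransfected parental CHO cell line; also added: ATP stimulus; dosing: 5.6 µM, single dose; signal: calcium-sensitive Fluo-8 fluorescence; measure: percent inhibition of ATP-evoked calcium rise, normalized to controls; benchmarks: low control ATP plus DMSO, high control DMSO only; replication: one well per compound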
OX1R antag-2: blocks the human orexin 1 receptor; 0.43% of 330,000 active; O43613; inhibition, % at 5 µM; CHO/OX1R cells, Fluo-8 calcium fluorescence, orexin A;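 active = inhibition above its plate's threshold, mean inhibition of all tested compounds on the plate plus 3 SD, cut at about 37% in these data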;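 note: 0% = orexin A challenge wells and 100% = SB-334867-A antagonist wells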
CHO-K1 Ca ag: M1 agonist counterscreen hit in parental CHO-K1 cells; Fluo-8 calcium fluorescence; scaled to maximal ATP response, vehicle zero; activation, % at 3 µM; 0.48% of 360,000 active; AID 602248; in the data active = activation above about 15%;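 note: untransfected CHO-K1 host cells lacking M1 receptor as counterscreen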
CHO-K1 Ca PAM: nonselective activator or artifact in parental CHO-K1 calcium assay; ATP EC20, Fluo-8 calcium fluorescence; 0% at ATP EC20, 100% at ATP max; activation, % at 3 µM; 0.02% of 360,000 active;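 active = activation above the run cutoff, the mean activation of all test compounds plus 3 SD, cut at about 40% in these data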;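 note: peak over basal fluorescence ratio in a 140 s read after ATP addition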
* hit, by the source's call. A selection: hits, their analogues and other compounds. The true share with any hit is near 2.9%.

`COc1ccc(-c2cn3c(C)c(C(=O)Nc4ccncc4)sc3n2)cc1` gave OX1R antag-1 3.1, CHO-K1 Ca antag -3.3, CHO parental Ca -1.0, OX1R antag-2 -28.0, CHO-K1 Ca ag 9.2 and CHO-K1 Ca PAM 17.5.
O=C(CCCOc1ccccc1)Nc1cccnc1 was read as OX1R antag-1 23.8, CHO-K1 Ca antag -11.0, CHO parental Ca -6.0, OX1R antag-2 -10.9, CHO-K1 Ca ag 1.2 and CHO-K1 Ca PAM 15.0.
Screening CCc1cc2c(=O)[nH]c(Cc3ccccc3)nc2s1 returned OX1R antag-1 23.9, CHO-K1 Ca antag -18.8, CHO parental Ca 42.7*, OX1R antag-2 -9.4, CHO-K1 Ca ag 0.5 and CHO-K1 Ca PAM 13.0.
For O=S(=O)(Nc1cccnc1)c1ccc(C2CCCCC2)cc1 the results were OX1R antag-1 59.2, CHO-K1 Ca antag 21.9, CHO parental Ca 34.7*, OX1R antag-2 42.1*, CHO-K1 Ca ag 10.1 and CHO-K1 Ca PAM 9.4.
`C[N+]1(CC(=O)NNc2c3ccccc3nc3ccccc23)CCOCC1` gave OX1R antag-1 44.2*, CHO parental Ca -4.2 and OX1R antag-2 -7.5.
Cc1cc(NC(=O)CCC(=O)N(Cc2ccco2)C(C(=O)NC2CCCC2)c2ccc(F)cc2)no1 (stereo not drawn) was read as OX1R antag-1 46.9*, CHO-K1 Ca antag -12.8, CHO parental Ca -25.6, OX1R antag-2 -17.8, CHO-K1 Ca ag 1.4 and CHO-K1 Ca PAM 8.3.
`CC(=O)Nc1ccc2[nH]c3ccccc3c2c1` gave OX1R antag-1 12.2, CHO-K1 Ca antag -7.2, CHO parental Ca -0.8, OX1R antag-2 2.2, CHO-K1 Ca ag 0.3 and CHO-K1 Ca PAM 9.8.
Screening Cc1ccccc1Nc1nc(N)nc(COC(=O)c2ccco2)n1 returned OX1R antag-1 6.3, CHO-K1 Ca antag 5.2, CHO parental Ca -10.9, OX1R antag-2 -3.8, CHO-K1 Ca ag -0.1 and CHO-K1 Ca PAM -0.7.
Screening COc1cc(/C=N/N=C2/NC(=O)C(Cc3ccccc3)S2)ccc1O (stereo not drawn) returned OX1R antag-1 34.0, CHO-K1 Ca antag 4.7, CHO parental Ca -17.9, OX1R antag-2 -10.7, CHO-K1 Ca ag 24.5* and CHO-K1 Ca PAM 18.0.
`Clc1ccc(-c2cn(-c3nc4ccccc4s3)nn2)cc1` gave CHO-K1 Ca antag -23.1, CHO-K1 Ca ag 0.7 and CHO-K1 Ca PAM 22.4.
For O=C(COC(=O)c1ccccc1C(=O)c1ccc(Cl)c([N+](=O)[O-])c1)NC1CCCCCC1 the results were OX1R antag-1 20.9, CHO-K1 Ca antag -5.3, CHO parental Ca 39.0*, OX1R antag-2 47.9*, CHO-K1 Ca ag 3.0 and CHO-K1 Ca PAM 24.1.
For O=C1c2cccc3c(N4CCCCC4)ccc(c23)C(=O)N1c1cccc(O)c1 the results were OX1R antag-1 6.7, CHO-K1 Ca antag 23.4, CHO parental Ca 56.2*, OX1R antag-2 56.0*, CHO-K1 Ca ag 30.5* and CHO-K1 Ca PAM -1.3.
COc1ccc(NC(=O)N(C)C[C@H]2Oc3ccc(NC(=O)NC4CCCCC4)cc3C(=O)N([C@H](C)CO)C[C@@H]2C)cc1 was read as OX1R antag-1 7.8, CHO-K1 Ca antag -3.7, CHO parental Ca -2.2, OX1R antag-2 12.7, CHO-K1 Ca ag 0.1 and CHO-K1 Ca PAM -9.2.
Screening O=C(OCc1cccc(F)c1)c1cc2ccccc2cc1O returned OX1R antag-1 7.1, CHO-K1 Ca antag 0.3, CHO parental Ca -15.7, OX1R antag-2 -23.1, CHO-K1 Ca ag 0.1 and CHO-K1 Ca PAM 5.8.
`COc1ccc(CNC(=O)OC2CC3CC2[C@H]2CCCCN2C3=O)cc1` (stereo partly drawn) gave CHO-K1 Ca antag -15.9, CHO-K1 Ca ag 1.6 and CHO-K1 Ca PAM 18.1.
Screening CC(=O)Oc1c(I)cc(I)cc1C(=O)Nc1ccc(Cl)cc1 returned OX1R antag-1 79.8*, CHO-K1 Ca antag 20.1, CHO parental Ca 57.9*, OX1R antag-2 8.9, CHO-K1 Ca ag 11.5 and CHO-K1 Ca PAM -0.9.
COc1cc(/C=C/c2ccc3cccc(O)c3n2)c(Br)cc1O was read as OX1R antag-1 6.8, CHO-K1 Ca antag 20.9, CHO parental Ca 44.9*, OX1R antag-2 19.1, CHO-K1 Ca ag 3.3 and CHO-K1 Ca PAM -8.7.
For CCN1/C(=C/C=C/c2sc3ccccc3[n+]2CC)Sc2ccccc21 the results were OX1R antag-1 41.2*, CHO-K1 Ca antag 19.6, CHO parental Ca 61.1*, OX1R antag-2 35.6, CHO-K1 Ca ag 5.2 and CHO-K1 Ca PAM 0.7.

High-throughput results: PubChem, The Scripps Research Institute Molecular Screening Center
